# Data: ChEMBL document CHEMBL4732112, “Synthesis and in vitro evaluation of novel spiroketopyrazoles as acetyl-CoA carboxylase inhibitors and potential antitumor agents” (Eur J Med Chem, 2021)
# pIC50: −log10 of the molar value.
# System: HepG2
# Assay: Antiproliferative activity against human HepG2 cells assessed as cell growth inhibition after 72 hrs by MTT assay
# Format: functional, cell-based
# Details: HepG2, 72 h
# Summary of the method: (§1)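 HepG2, A549 or MDA-MB-231 cells grown in DMEM with 10% FBS and penicillin/streptomycin at 37 °C, 5% CO2. Seeded at 3×10^3 per well, left 24 h, then exposed to a range of concentrations for 72 h. MTT added for 4 h, formazan dissolved in DMSO, absorbance read at 550 nm. Mean ± SD, n=3.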
row,SMILES,pIC50
1,Cc1ccc(-c2cc(C(=O)N3CCC4(CC3)CC(=O)c3nn(C(C)(C)C)cc3O4)c3ccccc3n2)cc1,5.84
2,CN(C)c1ccc(-c2cc(C(=O)N3CCC4(CC3)CC(=O)c3nn(C(C)(C)C)cc3O4)c3ccccc3n2)cc1,5.76
3,CN1CCN(c2cc(C(=O)N3CCC4(CC3)CC(=O)c3nn(C(C)(C)C)cc3O4)c3ccccc3n2)CC1,5.02
4,COc1cccc2c1C(=O)c1c(O)c3c(c(O)c1C2=O)C[C@@](O)(C(=O)CO)C[C@@H]3O[C@H]1C[C@H](N)[C@H](O)[C@H](C)O1 [DOXORUBICIN],6.16
5,CC(C)(C)n1cc2c(n1)C(=O)CC1(CCN(C(=O)c3cc(-c4ccccc4Cl)nc4ccccc34)CC1)O2,< 5.00
6,CC(C)(C)n1cc2c(n1)C(=O)CC1(CCN(C(=O)c3cc(-c4ccc(F)cc4)nc4ccccc34)CC1)O2,5.53
7,CC(C)(C)n1cc2c(n1)C(=O)CC1(CCN(C(=O)c3cc(-c4ccc(Br)cc4)nc4ccccc34)CC1)O2,6.09
8,CC(C)Oc1cc(C(=O)N2CCC3(CC2)CC(=O)c2nn(C(C)(C)C)cc2O3)c2ccccc2n1,5.50
9,CC(C)(C)n1cc2c(n1)C(=O)CC1(CCN(C(=O)c3cc(Cl)nc4ccccc34)CC1)O2,5.33
10,CC(C)(C)n1cc2c(n1)C(=O)CC1(CCN(C(=O)c3ccc4[nH]ncc4c3)CC1)O2,5.73
11,COc1ccc(-c2cc(C(=O)N3CCC4(CC3)CC(=O)c3nn(C(C)(C)C)cc3O4)c3ccccc3n2)cc1OC,5.81

# Biological target: T1, Acetyl-CoA carboxylase 1 (Homo sapiens, UniProt Q13085)
# Assay: Inhibition of recombinant human C-terminal His-tagged ACC1 (1 to 2383 residues) expressed in baculovirus infected Sf9 insect cells at 0.1 uM preincubated for 15 mins followed by substrate addition and measured after 60 mins by ADP-glo luminescence assay relative to control
# Details: not given
row,SMILES,inhibition
1,Cc1ccc(-c2cc(C(=O)N3CCC4(CC3)CC(=O)c3nn(C(C)(C)C)cc3O4)c3ccccc3n2)cc1,93.8%
2,CN(C)c1ccc(-c2cc(C(=O)N3CCC4(CC3)CC(=O)c3nn(C(C)(C)C)cc3O4)c3ccccc3n2)cc1,96.4%
3,CN1CCN(c2cc(C(=O)N3CCC4(CC3)CC(=O)c3nn(C(C)(C)C)cc3O4)c3ccccc3n2)CC1,52.8%
4,CC(C)(C)n1cc2c(n1)C(=O)CC1(CCN(C(=O)c3cc(-c4ccccc4Cl)nc4ccccc34)CC1)O2,43.6%
5,CC(C)(C)n1cc2c(n1)C(=O)CC1(CCN(C(=O)c3cc(-c4ccc(F)cc4)nc4ccccc34)CC1)O2,87.3%
6,CC(C)(C)n1cc2c(n1)C(=O)CC1(CCN(C(=O)c3cc(-c4ccc(Br)cc4)nc4ccccc34)CC1)O2,93.2%
7,CC(C)Oc1cc(C(=O)N2CCC3(CC2)CC(=O)c2nn(C(C)(C)C)cc2O3)c2ccccc2n1,68%
8,CC(C)(C)n1cc2c(n1)C(=O)CC1(CCN(C(=O)c3cc(Cl)nc4ccccc34)CC1)O2,59.1%
9,CC(C)(C)n1cc2c(n1)C(=O)CC1(CCN(C(=O)c3ccc4[nH]ncc4c3)CC1)O2,82.5%
10,COc1ccc(-c2cc(C(=O)N3CCC4(CC3)CC(=O)c3nn(C(C)(C)C)cc3O4)c3ccccc3n2)cc1OC,95.6%

# System: MDA-MB-231
# Assay: Antiproliferative activity against human MDA-MB-231 cells assessed as cell growth inhibition after 72 hrs by MTT assay
# Format: functional, cell-based
# Details: MDA-MB-231, 72 h
# Summary of the method: as §1
row,SMILES,pIC50
1,Cc1ccc(-c2cc(C(=O)N3CCC4(CC3)CC(=O)c3nn(C(C)(C)C)cc3O4)c3ccccc3n2)cc1,< 5.00
2,CN(C)c1ccc(-c2cc(C(=O)N3CCC4(CC3)CC(=O)c3nn(C(C)(C)C)cc3O4)c3ccccc3n2)cc1,< 5.00
3,CN1CCN(c2cc(C(=O)N3CCC4(CC3)CC(=O)c3nn(C(C)(C)C)cc3O4)c3ccccc3n2)CC1,5.09
4,CC(C)(C)n1cc2c(n1)C(=O)CC1(CCN(C(=O)c3cc(-c4ccccc4Cl)nc4ccccc34)CC1)O2,< 5.00
5,CC(C)(C)n1cc2c(n1)C(=O)CC1(CCN(C(=O)c3cc(-c4ccc(F)cc4)nc4ccccc34)CC1)O2,< 5.00
6,CC(C)(C)n1cc2c(n1)C(=O)CC1(CCN(C(=O)c3cc(-c4ccc(Br)cc4)nc4ccccc34)CC1)O2,< 5.00
7,CC(C)Oc1cc(C(=O)N2CCC3(CC2)CC(=O)c2nn(C(C)(C)C)cc2O3)c2ccccc2n1,< 5.00
8,CC(C)(C)n1cc2c(n1)C(=O)CC1(CCN(C(=O)c3cc(Cl)nc4ccccc34)CC1)O2,5.04
9,CC(C)(C)n1cc2c(n1)C(=O)CC1(CCN(C(=O)c3ccc4[nH]ncc4c3)CC1)O2,5.23
10,COc1ccc(-c2cc(C(=O)N3CCC4(CC3)CC(=O)c3nn(C(C)(C)C)cc3O4)c3ccccc3n2)cc1OC,5.15

# Biological target: T1, Acetyl-CoA carboxylase 1
# Assay: Inhibition of recombinant human C-terminal His-tagged ACC1 (1 to 2383 residues) expressed in baculovirus infected Sf9 insect cells preincubated for 15 mins followed by substrate addition and measured after 60 mins by ADP-glo luminescence assay
# Details: not given
# Summary of the method: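 Recombinant ACC1 in assay buffer preincubated with inhibitor in DMSO for 15 min at room temperature. Reaction started with substrate mixture and run 60 min at room temperature. Stopped with ADP-Glo reagent for 40 min, then detection reagent for 40 min to convert ADP to ATP, read by luminescence. Mean of two independent experiments.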
row,SMILES,pIC50
1,COc1ccccc1[C@H](Cn1c(=O)n(C(C)(C)C(=O)O)c(=O)c2c(C)c(-c3ncco3)sc21)OC1CCOCC1 [FIRSOCOSTAT],8.36
2,Cc1ccc(-c2cc(C(=O)N3CCC4(CC3)CC(=O)c3nn(C(C)(C)C)cc3O4)c3ccccc3n2)cc1,8.65
3,CN(C)c1ccc(-c2cc(C(=O)N3CCC4(CC3)CC(=O)c3nn(C(C)(C)C)cc3O4)c3ccccc3n2)cc1,8.57
4,CN1CCN(c2cc(C(=O)N3CCC4(CC3)CC(=O)c3nn(C(C)(C)C)cc3O4)c3ccccc3n2)CC1,< 7.70
5,CC(C)(C)n1cc2c(n1)C(=O)CC1(CCN(C(=O)c3cc(-c4ccccc4Cl)nc4ccccc34)CC1)O2,< 7.00
6,CC(C)(C)n1cc2c(n1)C(=O)CC1(CCN(C(=O)c3cc(-c4ccc(F)cc4)nc4ccccc34)CC1)O2,8.03
7,CC(C)(C)n1cc2c(n1)C(=O)CC1(CCN(C(=O)c3cc(-c4ccc(Br)cc4)nc4ccccc34)CC1)O2,8.25
8,CC(C)Oc1cc(C(=O)N2CCC3(CC2)CC(=O)c2nn(C(C)(C)C)cc2O3)c2ccccc2n1,< 7.70
9,CC(C)(C)n1cc2c(n1)C(=O)CC1(CCN(C(=O)c3cc(Cl)nc4ccccc34)CC1)O2,< 7.70
10,COc1ccc(-c2cc(C(=O)N3CCC4(CC3)CC(=O)c3nn(C(C)(C)C)cc3O4)c3ccccc3n2)cc1OC,8.45

# System: not listed separately
# Assay: Cytotoxicity against HUVEC assessed as cell viability at 100 uM after 72 hrs by MTT assay relative to control
# Format: cell-based
# Details: human, HUVEC cells, read-out: Activity
# Summary of the method: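 HUVEC kept in RPMI 1640 with 10% FBS at 37 °C, 5% CO2. Seeded at 3×10^3 per well and treated at 100 µM for 72 h after 24 h attachment. Viability by MTT with absorbance at 550 nm, as percent of control. Mean ± SD, n=3.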
row,SMILES,"viability at 72 h, 100 µM"
1,Cc1ccc(-c2cc(C(=O)N3CCC4(CC3)CC(=O)c3nn(C(C)(C)C)cc3O4)c3ccccc3n2)cc1,49.6%
2,CN(C)c1ccc(-c2cc(C(=O)N3CCC4(CC3)CC(=O)c3nn(C(C)(C)C)cc3O4)c3ccccc3n2)cc1,91.3%
3,CN1CCN(c2cc(C(=O)N3CCC4(CC3)CC(=O)c3nn(C(C)(C)C)cc3O4)c3ccccc3n2)CC1,93.5%
4,COc1cccc2c1C(=O)c1c(O)c3c(c(O)c1C2=O)C[C@@](O)(C(=O)CO)C[C@@H]3O[C@H]1C[C@H](N)[C@H](O)[C@H](C)O1 [DOXORUBICIN],14.4%
5,CC(C)(C)n1cc2c(n1)C(=O)CC1(CCN(C(=O)c3cc(-c4ccccc4Cl)nc4ccccc34)CC1)O2,103%
6,CC(C)(C)n1cc2c(n1)C(=O)CC1(CCN(C(=O)c3cc(-c4ccc(F)cc4)nc4ccccc34)CC1)O2,98.7%
7,CC(C)(C)n1cc2c(n1)C(=O)CC1(CCN(C(=O)c3cc(-c4ccc(Br)cc4)nc4ccccc34)CC1)O2,84.1%
8,CC(C)Oc1cc(C(=O)N2CCC3(CC2)CC(=O)c2nn(C(C)(C)C)cc2O3)c2ccccc2n1,102%
9,CC(C)(C)n1cc2c(n1)C(=O)CC1(CCN(C(=O)c3cc(Cl)nc4ccccc34)CC1)O2,99.3%
10,CC(C)(C)n1cc2c(n1)C(=O)CC1(CCN(C(=O)c3ccc4[nH]ncc4c3)CC1)O2,101%
11,COc1ccc(-c2cc(C(=O)N3CCC4(CC3)CC(=O)c3nn(C(C)(C)C)cc3O4)c3ccccc3n2)cc1OC,93.7%

# Biological target: T1, Acetyl-CoA carboxylase 1
# Assay: Inhibition of recombinant human C-terminal His-tagged ACC1 (1 to 2383 residues) expressed in baculovirus infected Sf9 insect cells at 5 uM preincubated for 15 mins followed by substrate addition and measured after 60 mins by ADP-glo luminescence assay relative to control
# Details: not given
row,SMILES,inhibition
1,Cc1ccc(-c2cc(C(=O)N3CCC4(CC3)CC(=O)c3nn(C(C)(C)C)cc3O4)c3ccccc3n2)cc1,101%
2,CN(C)c1ccc(-c2cc(C(=O)N3CCC4(CC3)CC(=O)c3nn(C(C)(C)C)cc3O4)c3ccccc3n2)cc1,99.6%
3,CN1CCN(c2cc(C(=O)N3CCC4(CC3)CC(=O)c3nn(C(C)(C)C)cc3O4)c3ccccc3n2)CC1,97.4%
4,CC(C)(C)n1cc2c(n1)C(=O)CC1(CCN(C(=O)c3cc(-c4ccccc4Cl)nc4ccccc34)CC1)O2,94.4%
5,CC(C)(C)n1cc2c(n1)C(=O)CC1(CCN(C(=O)c3cc(-c4ccc(F)cc4)nc4ccccc34)CC1)O2,100%
6,CC(C)(C)n1cc2c(n1)C(=O)CC1(CCN(C(=O)c3cc(-c4ccc(Br)cc4)nc4ccccc34)CC1)O2,102%
7,CC(C)Oc1cc(C(=O)N2CCC3(CC2)CC(=O)c2nn(C(C)(C)C)cc2O3)c2ccccc2n1,99.4%
8,CC(C)(C)n1cc2c(n1)C(=O)CC1(CCN(C(=O)c3cc(Cl)nc4ccccc34)CC1)O2,96.7%
9,CC(C)(C)n1cc2c(n1)C(=O)CC1(CCN(C(=O)c3ccc4[nH]ncc4c3)CC1)O2,101%
10,COc1ccc(-c2cc(C(=O)N3CCC4(CC3)CC(=O)c3nn(C(C)(C)C)cc3O4)c3ccccc3n2)cc1OC,102%

# System: A549
# Assay: Antiproliferative activity against human A549 cells assessed as cell growth inhibition after 72 hrs by MTT assay
# Format: functional, cell-based
# Details: A549, 72 h
# Summary of the method: as §1
row,SMILES,pIC50
1,Cc1ccc(-c2cc(C(=O)N3CCC4(CC3)CC(=O)c3nn(C(C)(C)C)cc3O4)c3ccccc3n2)cc1,5.28
2,CN(C)c1ccc(-c2cc(C(=O)N3CCC4(CC3)CC(=O)c3nn(C(C)(C)C)cc3O4)c3ccccc3n2)cc1,5.94
3,CN1CCN(c2cc(C(=O)N3CCC4(CC3)CC(=O)c3nn(C(C)(C)C)cc3O4)c3ccccc3n2)CC1,< 5.00
4,COc1cccc2c1C(=O)c1c(O)c3c(c(O)c1C2=O)C[C@@](O)(C(=O)CO)C[C@@H]3O[C@H]1C[C@H](N)[C@H](O)[C@H](C)O1 [DOXORUBICIN],6.23
5,CC(C)(C)n1cc2c(n1)C(=O)CC1(CCN(C(=O)c3cc(-c4ccccc4Cl)nc4ccccc34)CC1)O2,5.66
6,CC(C)(C)n1cc2c(n1)C(=O)CC1(CCN(C(=O)c3cc(-c4ccc(F)cc4)nc4ccccc34)CC1)O2,5.24
7,CC(C)(C)n1cc2c(n1)C(=O)CC1(CCN(C(=O)c3cc(-c4ccc(Br)cc4)nc4ccccc34)CC1)O2,5.03
8,CC(C)Oc1cc(C(=O)N2CCC3(CC2)CC(=O)c2nn(C(C)(C)C)cc2O3)c2ccccc2n1,< 5.00
9,CC(C)(C)n1cc2c(n1)C(=O)CC1(CCN(C(=O)c3cc(Cl)nc4ccccc34)CC1)O2,5.14
10,CC(C)(C)n1cc2c(n1)C(=O)CC1(CCN(C(=O)c3ccc4[nH]ncc4c3)CC1)O2,5.45
11,COc1ccc(-c2cc(C(=O)N3CCC4(CC3)CC(=O)c3nn(C(C)(C)C)cc3O4)c3ccccc3n2)cc1OC,5.69
